hERG protect: hERG rescue from dofetilide block, primary screen, cell-based, CHO-hERG, FluxOR thallium flux, dofetilide IC70 | dofetilide IC70 present | activation (rescue from dofetilide block), less the hit threshold, % at 10 µM | 310,000 compounds, 0.51% hits | Voltage-gated inwardly rectifying potassium channel KCNH2 (Homo sapiens), Q12809;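 active means activation above the mean of controls blocked by dofetilide plus 5 SD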;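 further: thallium influx through hERG after potassium depolarization seen as dye fluorescence rise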
Kir21 inh: inhibitors of mouse Kir2.1 inward-rectifier potassium channel; Inward rectifier potassium channel 2 (Mus musculus), P35561; HEK293-Kir2.1, FluxOR thallium flux fluorescence; stronger effect = lower value; B-score at 10 µM; 310,000 compounds, 0.85% hits; AID 1672, 2009;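 active means fluorescence ratio B-score at or below minus 3 SD of library scores, with starting-brightness B-score within 2 SD, cut at about -4.2 in these data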;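 further: channel flux triggered by added potassium and thallium sulfate stimulus; B-score of peak minus minimum fluorescence over baseline after thallium stimulus; more negative B-score means stronger Kir2.1 block with less thallium influx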
Target sequence (P35561 whole entry, looked up): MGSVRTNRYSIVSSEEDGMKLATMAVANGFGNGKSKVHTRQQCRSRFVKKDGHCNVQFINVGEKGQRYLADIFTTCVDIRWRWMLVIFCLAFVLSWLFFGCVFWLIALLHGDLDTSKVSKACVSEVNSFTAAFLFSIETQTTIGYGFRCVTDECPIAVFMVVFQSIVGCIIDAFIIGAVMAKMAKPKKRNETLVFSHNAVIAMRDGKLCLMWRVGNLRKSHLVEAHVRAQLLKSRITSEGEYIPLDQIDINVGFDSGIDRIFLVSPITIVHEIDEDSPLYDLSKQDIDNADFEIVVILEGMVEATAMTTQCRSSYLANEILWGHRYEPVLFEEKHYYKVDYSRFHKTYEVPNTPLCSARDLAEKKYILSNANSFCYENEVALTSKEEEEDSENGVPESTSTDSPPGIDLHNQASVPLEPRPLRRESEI
KCNQ1 act: potentiators or activators of KCNQ1 channel, primary screen, cell-based, thallium flux, high-throughput | Potassium voltage-gated channel subfamily KQT member 1 (Homo sapiens), P51787 | CHO-K1 KCNQ1, thallium flux FluxOR fluorescence; stronger effect = higher value | B-score at 10 µM | 310,000 compounds, 0.35% hits | AID 2648, 2010;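 active means fluorescence ratio B-score, a plate-corrected score, at least three library SD, with initial intensity B-score within 5 SD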
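assay system = KCNQ1-transfected CHO-K1 cells | medium = assay buffer with matched DMSO | probe or stimulus = depolarizing K+/Tl+ stimulus, K2SO4 and Tl2SO4 each 12.5 mM in 5x stock | dosing = single dose | incubation = dye 90 min, compound 20 min, room temperature | detection = kinetic FluxOR fluorescence, 10 s baseline plus 110 s post-stimulus | evaluation = ratio B score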
KCNK9 block: KCNK9 potassium channel inhibitors, primary screen, HEK293 cells, thallium flux. Potassium channel subfamily K member 9 (Homo sapiens), Q9NPC2. FluxOR thallium flux fluorescence; stronger effect = lower value. B-score at 10 µM. 310,000 compounds, 1.2% hits;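 active means ratio B-score over 3 SD below the library mean, with starting fluorescence within 5 SD of its mean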;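 further: negative B-score means less thallium flux so channel inhibition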
KCNQ1 block: inhibitors of human KCNQ1 channel, primary screen, cell-based, thallium flux, high-throughput | 310,000 compounds, 1.3% hits | CHO-K1 KCNQ1, FluxOR thallium flux fluorescence; stronger effect = higher value | AID 2642, 2010 | B-score at 10 µM;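 active means compounds whose thallium flux B-score, printed positive for inhibition, exceeds three library SD while starting fluorescence stays within three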;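 further: channel opened by potassium depolarization with thallium stimulus after 20 min compound exposure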
KCNK3 inh: human KCNK3 channel inhibitors, primary screen, CHO cells, FluxOR thallium flux, B-score; Potassium channel subfamily K member 3 (Homo sapiens), O14649; FluxOR fluorescence; stronger effect = lower value; B-score at 10 µM; 340,000 compounds, 0.84% hits; AID 602410, 2012;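 active means B-score under library mean minus 4 SD, starting fluorescence ratio at most library mean plus 5 SD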;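 further: more negative B-score means stronger inhibition of thallium flux through KCNK3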
KCNK9 inh conf: KCNK9 potassium channel inhibitors, confirmation, HEK293 cells, thallium flux, duplicate | shares compounds with KCNK9 block | FluxOR thallium flux fluorescence | inhibition, % at 10 µM | 4,900 compounds, 43% hits;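 active means thallium signal inhibited by more than 5 SD of the compound-free buffer control wells, on both duplicate plates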
Kir2-1 spec: mouse Kir2.1 channel inhibition, confirmation, selectivity assay for KCNK9 modulator project, cell-based, HEK293, thallium flux | 4,900 compounds, 4% hits | Kir2.1 cells, FluxOR thallium flux fluorescence | AID 492993, 2010 | shares compounds with KCNK9 block | inhibition, % at 10 µM;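 active means thallium signal drop more than 5 SD beyond the mean of the no-compound control wells, seen in both duplicate plates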;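 further: signal is fluorescence rise after thallium addition divided by baseline fluorescence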
KCNK9 uninduced: thallium flux in non-induced HEK293 cells, confirmation, counter-screen for KCNK9 inhibitor project, cell-based, second counter screen, non-induced KCNK9-HEK293; shares compounds with KCNK9 block; FluxOR thallium flux; inhibition, % at 10 µM; 4,900 compounds, 40% hits;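 active means thallium signal drop beyond 5 SD of the untreated control mean, on both duplicate plates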
Large screens that a line does not name were inactive (follow-up assays come after a bar, where shown). The list is not random: actives were taken first. Their share in the collection is about 3.8%.

O=C(Cc1c(F)cccc1Cl)Nc1nc2ccccc2s1	KCNK9 block -13.3 | KCNK9 inh conf inactive | Kir2-1 spec inactive | KCNK9 uninduced 49.5%
CC(C)(CO)NCc1ccccc1OCC(=O)Nc1ccccc1	none
Oc1ccc(C2=NN(c3ccccc3)C(c3ccc(F)cc3)C2)cc1 (centres undefined)	KCNK9 block -11.5 | KCNK9 inh conf 42.5% | Kir2-1 spec inactive | KCNK9 uninduced 36.0%
C/C(=N\NC(=O)COc1ccc(C)cc1C(C)C)c1cc2ccccc2o1	none | KCNK9 inh conf inactive | Kir2-1 spec inactive | KCNK9 uninduced inactive
C/C(=N/OC(=O)c1ccccc1Br)c1ccc(C)cc1	KCNK9 block -12 | KCNK9 inh conf 58% | Kir2-1 spec inactive | KCNK9 uninduced 34%
COc1ccc(/C=N\NC(=O)c2cc(O)c(O)c(O)c2)cc1CN1CCN(c2ccc(F)cc2)CC1	none | KCNK9 inh conf inactive | Kir2-1 spec inactive | KCNK9 uninduced inactive
Cn1c(Sc2ccc(Cl)cc2)c(C=O)c2ccccc21	KCNK9 block -8.2, KCNQ1 block 7 | KCNK9 inh conf 57% | Kir2-1 spec inactive | KCNK9 uninduced 46%
Cn1c(=O)c2cc3ccccc3nc2n(C)c1=O	none
CCOC(=O)C1=C(C)N(C)C(=O)NC1c1c(C)nn(-c2ccc(C)cc2)c1Cl (centres undefined)	none | KCNK9 inh conf inactive | Kir2-1 spec inactive | KCNK9 uninduced inactive
CCC(=O)N(CCC(Cc1ccccc1)c1ccco1)Cc1ccco1 (centres undefined)	Kir21 inh -12, KCNK9 block -9.9 | KCNK9 inh conf 46% | Kir2-1 spec 50% | KCNK9 uninduced 36%
CC(C)c1ccc(C(C)NC(=S)NC2CCCCC2)cc1 (centres undefined)	none
CCOc1ccc(Nc2ccnc3cc(Cl)ccc23)cc1	none
Clc1cccc(Cl)c1Cn1ccc(C2CC2)n1	none
Cc1ccc(NC(=S)NNc2ccc([N+](=O)[O-])cc2S(=O)(=O)Nc2ccccc2C(=O)O)cc1C	none | KCNK9 inh conf inactive | Kir2-1 spec inactive | KCNK9 uninduced inactive
COc1ccccc1CN=C1NC(=O)C(CC(=O)Nc2ccc(C(C)=O)cc2)S1 (centres undefined)	none
COc1ccc(CC(=O)OCC(=O)Nc2ccc(N3CCOCC3)cc2)cc1	none
CC(OC(=O)c1ccc2c(c1)NC(=O)CS2)C(=O)c1ccc(F)cc1 (centres undefined)	none (no result: hERG protect, Kir21 inh, KCNQ1 act, KCNK9 block, KCNQ1 block)
CN(C)C(CNC(=O)c1ccc(C(F)(F)F)cc1)c1ccco1 (centres undefined)	none
CCOc1ccccc1N1CC(O)=C(c2nc3ccccc3s2)C1=N	none
CCCCC(=O)Nc1cccc(-c2cn3ccsc3n2)c1	none
CC1(c2nnc(-c3cccc(Cl)c3)o2)CC(c2c(Cl)cccc2Cl)=NO1 (centres undefined)	KCNK9 block -10.4 | KCNK9 inh conf 58.0% | Kir2-1 spec inactive | KCNK9 uninduced 29.0%
Cc1nc(-c2cccc3ccccc23)ccc1C(=O)O	none
COC(=O)c1cc(NC(=O)C(C)c2ccc(CC(C)C)cc2)ccc1O (centres undefined)	none | KCNK9 inh conf inactive | Kir2-1 spec inactive | KCNK9 uninduced inactive
COc1cc(NC(=O)Cn2c([N+](=O)[O-])cnc2C)c(OC)cc1Cl	none

Source: PubChem BioAssay
